Bioassay records from PubChem BioAssay.
PRMT1 inh – inhibitors of human PRMT1. Q99873. recombinant PRMT1, activity-based probe fluorescence polarization. inhibition, % at 2.79 µM. hit rate 1.3% among 370,000;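 active means inhibition above about 21% made by adding two undisclosed values, limit read from the data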
Target sequence (Q99873 whole entry, looked up): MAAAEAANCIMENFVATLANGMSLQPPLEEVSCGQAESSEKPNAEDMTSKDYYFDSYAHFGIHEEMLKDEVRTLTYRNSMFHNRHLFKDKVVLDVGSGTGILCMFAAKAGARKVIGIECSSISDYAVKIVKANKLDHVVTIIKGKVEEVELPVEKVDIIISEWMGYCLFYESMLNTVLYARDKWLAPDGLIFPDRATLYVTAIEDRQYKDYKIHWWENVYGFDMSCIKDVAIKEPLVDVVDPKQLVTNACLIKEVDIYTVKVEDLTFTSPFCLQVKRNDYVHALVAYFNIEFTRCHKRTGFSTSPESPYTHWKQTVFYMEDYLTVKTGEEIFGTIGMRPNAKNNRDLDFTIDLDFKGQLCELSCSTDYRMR
A3A deaminase – blocks human APOBEC3A ssDNA deamination; inhibition, % at 20 µM; hit rate 0.41% among 330,000; recombinant A3A, FAM/TAMRA ssDNA deamination fluorescence;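 active means at least 40% inhibition at 20 µM here, with at most 30% in a related deaminase screen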;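 further: plate controls were A3A with DMSO for no effect and wells lacking A3A enzyme for full effect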
Target sequence (P31941 whole entry, looked up): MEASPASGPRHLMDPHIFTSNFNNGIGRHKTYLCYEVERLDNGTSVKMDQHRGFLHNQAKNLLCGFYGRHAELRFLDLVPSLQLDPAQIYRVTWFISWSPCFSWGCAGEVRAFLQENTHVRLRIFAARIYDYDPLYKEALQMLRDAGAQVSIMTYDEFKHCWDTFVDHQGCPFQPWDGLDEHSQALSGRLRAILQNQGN
A3G deaminase – APOBEC3G (human) deaminase inhibition; Q9HC16; recombinant A3G, ssDNA deamination FAM/TAMRA fluorescence; inhibition, % at 20 µM; hit rate 0.28% among 330,000; AID 493012;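 active means inhibition of at least 40% at 20 µM, with no more than 30% in the related APOBEC3A deaminase screen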;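 further: plate controls were DMSO wells with A3G for no effect and wells lacking A3G enzyme for full effect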
HCV NS3 hel inh – inhibitors of Hepatitis C virus NS3 helicase | NS3 helicase DNA unwinding, Cy5 molecular beacon fluorescence | inhibition, % at 10.9 µM | hit rate 0.56% among 290,000;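 active means inhibition above the mean of all tested compounds plus 3 SD, set per campaign, cut at about 35% in these data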;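 further: 0% = DMSO wells and 100% = thioflavine S control wells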
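Compound dosing – single dose, 10.9 µM nominal final, DMSO 0.8% final · System – NS3 helicase fragment of HCV · Buffer or medium – MOPS pH 6.5, MgCl2, DTT, Tween20, BSA · Signal – Cy5 beacon fluorescence read at start and 1 h · Also added – annealed dual-labelled DNA beacon duplex, ATP-started · Schedule – 1 h at 25 °C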
core dimer inh – blocks dimerization of HCV core protein; TR-FRET GST/Flag-core106 dimerization, 1536-well; hit rate 0.33% among 300,000; inhibition, % at 5 µM; AID 1899;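 active means inhibition above the mean of all tested compounds plus 3 SD, set per screening campaign, cut at about 45% in these data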
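System: GST/Flag-tagged HCV core106 proteins. Incubation: compound-protein-antibody incubation 4 h at 22.5 °C. Technique: HTRF with 340 nm excitation, 617/671 nm emission. Medium: KF-containing HEPES buffer, pH 7.45, DTT, CHAPS, BSA. Read-out: inhibition (%) from 671 over 617 nm ratio. Also added: Eu(K)-anti-GST 90 ng/mL plus XL665-anti-Flag 1 µg/mL.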
ABHD5 PLIN5 PPI – ABHD5-PLIN5 protein interaction inhibition; AID 602281; hit rate 0.78% among 360,000; Split G. princeps luciferase complementation, luminescence, 4 h; inhibition, % at 4 µM;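 active means inhibition above the mean inhibition across every tested compound plus 3 SD, cut at about 22% in these data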;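 further: 0% = DMSO only wells and the 100% control is not disclosed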
Numbers without * were called inactive; i = inactive; . = not tested or not shown. This is a sample that favours compounds with a hit; in the whole collection about 2.9% have one here.

SMILES	PRMT1 inh	A3A deaminase	A3G deaminase	HCV NS3 hel inh	core dimer inh	ABHD5 PLIN5 PPI
COc1cc(/C=C/C(=O)c2ccc(NS(=O)(=O)c3ccc(C)cc3)cc2)cc(OC)c1O	7	.	.	5	1	38*
C#CCOCCOCCOCCNc1nc(N2CCN(C(=O)CCCCCCCCCCNC(=O)[C@H]([C@@H](C)CC)n3cc(CCCCCN)nn3)CC2)nc(N2CCN(C(=O)CCCCCCCCCCNC(=O)[C@@H]([C@H](C)O)n3cc(C)nn3)CC2)n1	.	0	5	.	-7	41*
CN1CCc2cc3c(c4c2[C@H]1[C@H](O)c1ccccc1-4)OCO3	49*	13	16	17	-11	-7
CCN1/C(=C/C=C/C=C/c2sc3ccccc3[n+]2CC)Sc2ccccc21	.	38	24	18	i	.
COc1ccc(N2CCN(C(=O)c3ccc4c(c3)NC(=O)C(CSCc3ccccc3F)N4)CC2)cc1 (stereo not drawn)	37*	.	.	.	.	-2
Cc1ccc(OCC(=O)N/N=C/C=C/c2ccco2)cc1	14	15	12	13	67*	17
O=[N+]([O-])c1c(NCCCO)cc(Sc2nc3ccccc3s2)c2nonc12	.	-5	21	2	2	58*
CN(C(=O)CN1CCCCCC1)c1c(N)n(Cc2ccccc2)c(=O)[nH]c1=O	8	-3	-5	.	.	3
O=C(OCc1cc(=O)n2c(n1)sc1ccccc12)c1ccc(O)cc1	-1	21	10	30	50*	1
O=C(NC1CC1)C1Nc2ccc(OC(F)(F)F)cc2C2C=CCC12 (stereo not drawn)	22*	-3	-17	.	-7	4
COC(=O)C1=C(C)OC(N)=C(C#N)C1c1ccccc1 (stereo not drawn)	1	1	-3	-4	0	-5
O=c1[nH]c2ccccc2c2oc(CCl)nc12	21*	-2	-5	9	4	-17
C#Cc1ccc([C@@H]2C=C(C(=O)NCc3ccccc3)O[C@H](OCc3ccc(CO)cc3)C2)cc1	6	-5	-9	13	47*	3
Cc1ccc(C(=O)Nc2ccccc2N2CCCC2)cc1	0	-1	-10	8	2	2
O=C(NCc1ccccc1)[C@@H]1CCCN1C(=O)[C@H]1CCCN1C(=O)c1ccc(F)c(C(F)(F)F)c1	-5	.	.	.	.	.
O=C1/C(=C/c2ccc(N3CCOCC3)o2)SC(=Nc2ccccc2)N1CCc1c[nH]c2ccccc12	.	-16	-43	11	33	77*
COCCCn1c(SCC(=O)N2CCc3ccccc32)nnc1-c1ccoc1C	4	-3	-3	0	55*	4
COc1cccc(CC(=O)O[C@@H]2CCC[C@@]3(C(=O)N(Cc4ccccc4)c4ccccc43)[C@H]2NC(=O)CCc2ccccc2)c1	-1	.	.	.	.	.
O=S(=O)(NNc1ncc(C(F)(F)F)cc1Cl)c1ccccc1	4	1	-1	.	.	-17
COCc1cc(CN2CCCC(C(=O)Nc3ccc(-c4ccco4)cc3)C2)ccc1OC (stereo not drawn)	6	0	-7	-34	6	32*
C[C@@H]1CN(C(=O)OC(C)(C)C)CCN1c1ccc(N2CC[C@H](O)C2)c(C#N)c1	10	.	.	.	.	.
CN(C)c1nc(NNC(=O)c2ccccc2)nc(N(C)C)n1	-1	.	.	.	.	-4
COc1ccc2nc(Cl)c(C=O)c(N3CCOCC3)c2c1	-1	.	.	.	.	1
CCCCC1O[C@@H](C)[C@@H]2CN3CCc4c([nH]c5ccccc45)[C@@H]3C[C@@H]2N1C (stereo partly drawn)	5	.	.	.	.	.
Cc1ccc(-c2csc(NC(=O)c3ccc(F)cc3)c2C(=O)O)cc1	3	-5	-5	8	1	-1
SMILES	PRMT1 inh	A3A deaminase	A3G deaminase	HCV NS3 hel inh	core dimer inh	ABHD5 PLIN5 PPI
Cc1onc(-c2ccccc2Cl)c1C(=O)NCc1ccco1	13	46	44	21	57*	10
O=C1Nc2ccccc2SC(c2ccccc2)C1O (stereo not drawn)	8	15	4	19	83*	2
CCc1nnc(/N=C/c2c(O)n(-c3ccc(Cl)cn3)c(=O)c3ccccc23)s1	1	1	6	11	-16	12
O=C1/C(=C/c2cccnc2)SC(=S)N1NS(=O)(=O)c1ccccc1	23*	-1	-5	13	7	-17
Cc1cc(Cl)cc2sc(=S)[nH]c12	22*	.	.	.	.	-6
O=P(c1ccccc1)(c1ccccc1)c1cnc2ccccn12	4	.	.	.	.	.
CCCS(=O)(=O)NC(=O)C1(C)CCN(C(=O)COc2ccc(Cl)cc2Cl)C1 (stereo not drawn)	-3	.	.	.	.	4
CC1(C)Cc2c(C#N)c(N3CCN(C(=O)c4ccco4)CC3)nc(-c3ccco3)c2CS1	-2	91	90	23	72*	4
CC(C)C(C(=O)NCc1ccccc1)N1CCN(CCN2CCOCC2)CC1 (stereo not drawn)	-4	.	.	.	.	.
COc1ccc(S(=O)(=O)N2CCOCC2)cc1NC(=O)c1cccc(-n2cccc2)c1	0	80	60	.	65*	4
COc1cccc(=O)c2c(C)n(-c3cc(C)cc(C)c3)c(C)c12	13	0	-2	33	19	-10
O=C(N/N=C/C(Br)=C/c1ccccc1)c1n[nH]c2c1CCC2	.	-3	10	1	69*	-23
Cc1ccc(S(=O)(=O)OCC(=O)Nc2ccc(C(=O)O)c(O)c2)cc1	21*	.	.	.	.	3
CCOc1ccc(NC(=O)CSc2nccn(-c3ccc4c(c3)OCCO4)c2=O)cc1	22*	-4	-7	.	5	-9
